# Assay results: ChEMBL document CHEMBL5058577, “EUbOPEN Chemogenomics Library 2 (Multiplex)” (2022)
# System: HEK-293T
# Test: Multiplex assay against HEK293T
# Type: toxicity, cell-based
# Details: human
# How it was run: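 Live cells carried four stains from seeding: Hoechst33342, BioTracker Green Microtubule Cytoskeleton Dye, MitoTracker Red and Annexin V Alexa Fluor 680. They were imaged on a CQ1 microscope at 37°C and 5% CO2 after compound addition. Using CellPathfinder machine-learning gating, cells were split into Hoechst high-intensity objects or normal cells, normal cells into healthy, pyknosed or fragmented nuclei, and pyknosed cells into mitotic or apoptotic; tubulin, mitochondrial-mass and membrane-permeability phenotypes are per cents of healthy-nucleus cells.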
# [1] = 12 h, 1 µM, compound concentration 1 uM, replicate 1
# [2] = 12 h, 1 µM, compound concentration 1 uM, replicate 2
# [3] = 12 h, 10 µM, compound concentration 10 uM, replicate 1
# [4] = 12 h, 10 µM, compound concentration 10 uM, replicate 2
# [5] = 24 h, 1 µM, compound concentration 1 uM, replicate 1
# [6] = 24 h, 1 µM, compound concentration 1 uM, replicate 2
# [7] = 24 h, 10 µM, compound concentration 10 uM, replicate 1
# [8] = 24 h, 10 µM, compound concentration 10 uM, replicate 2
# [9] = 48 h, 1 µM, compound concentration 1 uM, replicate 1
# [10] = 48 h, 1 µM, compound concentration 1 uM, replicate 2
# [11] = 48 h, 10 µM, compound concentration 10 uM, replicate 1
# [12] = 48 h, 10 µM, compound concentration 10 uM, replicate 2
compound,measurement,setting,value
CC(C)(C)c1cc(NC(=O)Nc2ccc(-c3cn4c(n3)sc3cc(OCCN5CCOCC5)ccc34)cc2)no1 [QUIZARTINIB],Population Apoptotic (%),[1],27%
same,Population Fragmented Nuclei (%),[1],5%
same,Population Healthy Nuclei (%),[1],83%
same,Population Hoechst High Intensity Objects (%),[1],10%
same,Population Membrane Permeable-Phenotype (%),[1],0%
same,Population Mitochondria Different-Phenotype (%),[1],40%
same,Population Mitotic Cells (%),[1],72%
same,Population Normal (%),[1],89%
same,Population Pyknosed Nuclei (%),[1],11%
same,Population Tubulin-Different-Phenotype (%),[1],35%
same,Total Cell Count,[1],377
same,Population Apoptotic (%),[2],34%
same,Population Healthy Nuclei (%),[2],80%
same,Population Hoechst High Intensity Objects (%),[2],6%
same,Population Mitochondria Different-Phenotype (%),[2],58%
same,Population Mitotic Cells (%),[2],65%
same,Population Normal (%),[2],93%
same,Population Pyknosed Nuclei (%),[2],14%
same,Population Tubulin-Different-Phenotype (%),[2],26%
same,Total Cell Count,[2],345
same,Population Apoptotic (%),[3],53%
same,Population Fragmented Nuclei (%),[3],7%
same,Population Healthy Nuclei (%),[3],71%
same,Population Hoechst High Intensity Objects (%),[3],23%
same,Population Membrane Permeable-Phenotype (%),[3],0%
same,Population Mitochondria Different-Phenotype (%),[3],78%
same,Population Mitotic Cells (%),[3],46%
same,Population Normal (%),[3],76%
same,Population Pyknosed Nuclei (%),[3],21%
same,Population Tubulin-Different-Phenotype (%),[3],68%
same,Total Cell Count,[3],324
same,Population Apoptotic (%),[4],73%
same,Population Hoechst High Intensity Objects (%),[4],12%
same,Population Mitochondria Different-Phenotype (%),[4],81%
same,Population Mitotic Cells (%),[4],26%
same,Population Normal (%),[4],87%
same,Population Tubulin-Different-Phenotype (%),[4],63%
same,Total Cell Count,[4],293
same,Population Apoptotic (%),[5],41%
same,Population Fragmented Nuclei (%),[5],7%
same,Population Healthy Nuclei (%),[5],84%
same,Population Hoechst High Intensity Objects (%),[5],6%
same,Population Membrane Permeable-Phenotype (%),[5],0%
same,Population Mitochondria Different-Phenotype (%),[5],26%
same,Population Mitotic Cells (%),[5],58%
same,Population Normal (%),[5],93%
same,Population Pyknosed Nuclei (%),[5],7%
same,Population Tubulin-Different-Phenotype (%),[5],21%
same,Total Cell Count,[5],491
same,Population Apoptotic (%),[6],38%
same,Population Fragmented Nuclei (%),[6],5%
same,Population Hoechst High Intensity Objects (%),[6],4%
same,Population Mitochondria Different-Phenotype (%),[6],40%
same,Population Mitotic Cells (%),[6],61%
same,Population Normal (%),[6],95%
same,Population Pyknosed Nuclei (%),[6],10%
same,Population Tubulin-Different-Phenotype (%),[6],17%
same,Total Cell Count,[6],440
same,Population Apoptotic (%),[7],62%
same,Population Fragmented Nuclei (%),[7],8%
same,Population Healthy Nuclei (%),[7],79%
same,Population Hoechst High Intensity Objects (%),[7],16%
same,Population Membrane Permeable-Phenotype (%),[7],0%
same,Population Mitochondria Different-Phenotype (%),[7],63%
same,Population Mitotic Cells (%),[7],37%
same,Population Normal (%),[7],83%
same,Population Pyknosed Nuclei (%),[7],12%
same,Population Tubulin-Different-Phenotype (%),[7],57%
same,Total Cell Count,[7],413
same,Population Apoptotic (%),[8],69%
same,Population Fragmented Nuclei (%),[8],9%
same,Population Healthy Nuclei (%),[8],78%
same,Population Hoechst High Intensity Objects (%),[8],9%
same,Population Mitochondria Different-Phenotype (%),[8],75%
same,Population Mitotic Cells (%),[8],30%
same,Population Normal (%),[8],90%
same,Population Pyknosed Nuclei (%),[8],11%
same,Population Tubulin-Different-Phenotype (%),[8],50%
same,Total Cell Count,[8],321
same,Population Apoptotic (%),[9],21%
same,Population Fragmented Nuclei (%),[9],12%
same,Population Healthy Nuclei (%),[9],80%
same,Population Hoechst High Intensity Objects (%),[9],3%
same,Population Membrane Permeable-Phenotype (%),[9],2%
same,Population Mitochondria Different-Phenotype (%),[9],11%
same,Population Mitotic Cells (%),[9],78%
same,Population Normal (%),[9],96%
same,Population Pyknosed Nuclei (%),[9],6%
same,Population Tubulin-Different-Phenotype (%),[9],15%
same,Total Cell Count,[9],851
same,Population Fragmented Nuclei (%),[10],10%
same,Population Healthy Nuclei (%),[10],82%
same,Population Hoechst High Intensity Objects (%),[10],2%
same,Population Membrane Permeable-Phenotype (%),[10],0%
same,Population Mitochondria Different-Phenotype (%),[10],24%
same,Population Normal (%),[10],97%
same,Population Tubulin-Different-Phenotype (%),[10],18%
same,Total Cell Count,[10],566
same,Population Apoptotic (%),[11],57%
same,Population Fragmented Nuclei (%),[11],9%
same,Population Healthy Nuclei (%),[11],77%
same,Population Hoechst High Intensity Objects (%),[11],9%
same,Population Membrane Permeable-Phenotype (%),[11],1%
same,Population Mitochondria Different-Phenotype (%),[11],40%
same,Population Mitotic Cells (%),[11],42%
same,Population Normal (%),[11],90%
same,Population Pyknosed Nuclei (%),[11],12%
same,Population Tubulin-Different-Phenotype (%),[11],35%
same,Total Cell Count,[11],583
same,Population Apoptotic (%),[12],58%
same,Population Fragmented Nuclei (%),[12],11%
same,Population Healthy Nuclei (%),[12],73%
same,Population Hoechst High Intensity Objects (%),[12],12%
same,Population Membrane Permeable-Phenotype (%),[12],0%
same,Population Mitochondria Different-Phenotype (%),[12],59%
same,Population Mitotic Cells (%),[12],41%
same,Population Normal (%),[12],87%
same,Population Pyknosed Nuclei (%),[12],14%
same,Population Tubulin-Different-Phenotype (%),[12],37%
same,Total Cell Count,[12],392
